Data reported in ChEMBL document CHEMBL1671761, “Preclinical characterization of BI 201335, a C-terminal carboxylic acid inhibitor of the hepatitis C virus NS3-NS4A protease” (Antimicrob Agents Chemother, 2010).
pEC50: −log10 of the molar value.

How the values were obtained:
[1] = target: Caspase-4 (Homo sapiens) (UniProt P49662); assay: Inhibition of human caspase-4 at 10 uM
[2] = AUC (0 to infinity) in rat at 5 mg/kg, po; assay type: ADME, organism-based; set-up: time infinity, dose 5 mg/kg, route oral; conditions: plasma
Method in brief: (§1)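 Single oral dose of 5 mg/kg in 0.5% Methocel with 0.3% Tween 80 (10 ml/kg) to fasted male animals: Sprague-Dawley rats (275-300 g, overnight fast with 10% dextrose water), rhesus monkeys, beagle dogs. Rat blood from cannulated carotid at 0-8 h, pooled from 3 rats per time point; monkey/dog n=3. Plasma solid-phase extracted, LC-MS/MS at m/z 869.3; noncompartmental analysis.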

[3] = species on record: Rattus norvegicus; assay: Inhibition of rat glycine receptor at 10 uM
[4] = target: Plasminogen (Homo sapiens) (UniProt P00747); assay: Inhibition of human plasmin at 10 uM
[5] = species on record: Homo sapiens; assay: Inhibition of human nicotinic acetylcholine receptor at 10 uM
[6] = AUC (0 to infinity) in dog at 5 mg/kg, po; assay type: ADME, organism-based, Canis lupus familiaris; set-up: time infinity, dose 5 mg/kg, route oral; conditions: plasma; method in brief: as §1
[7] = target: Cathepsin G (Homo sapiens) (UniProt P08311); assay: Inhibition of human cathepsin G at 10 uM
[8] = Mean retention time in Sprague-Dawley rat at 5 mg/kg, po; assay type: ADME, organism-based, Sparague-Dawley; set-up: dose 5 mg/kg, route oral; conditions: in vivo
Method in brief: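 Male Sprague-Dawley rats (275-300 g), fasted overnight with 10% dextrose water. Single oral dose in 0.5% Methocel/0.3% Tween 80 at 10 ml/kg. Carotid-cannula blood taken 0-8 h, with plasma from 3 rats pooled per time point. Solid-phase extraction, then LC-MS/MS at m/z 869.3 (LOQ 10 nM). Noncompartmental analysis.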

[9] = target: Caspase-5 (Homo sapiens) (UniProt P51878); assay: Inhibition of human caspase-5 at 10 uM
[10] = species on record: Rattus norvegicus; assay: Inhibition of rat 5-HT1 receptor at 10 uM
[11] = target: Chymase (Homo sapiens) (UniProt P23946); assay: Inhibition of human chymase at 10 uM
[12] = target: 5-hydroxytryptamine receptor 4 (Cavia porcellus) (UniProt O70528); assay: Inhibition of guinea pig 5-HT4 receptor at 10 uM
[13] = target: Stromelysin-1 (Homo sapiens) (UniProt P08254); assay: Inhibition of human MMP-3 at 10 uM
[14] = target: Plasma kallikrein (Homo sapiens) (UniProt P03952); assay: Inhibition of human kallikrein at 10 uM
[15] = target: Nitric oxide synthase, inducible (Mus musculus) (UniProt P29477); assay: Inhibition of mouse iNOS at 10 uM
[16] = target: Neprilysin (Rattus norvegicus) (UniProt P07861); assay: Inhibition of rat neutral endopeptidase at 10 uM
[17] = target: Protein kinase C (PKC) (Rattus norvegicus) (UniProt P05696+P68403+P09216+P63319+P09215+Q64617+Q9WTQ0+P09217); assay: Inhibition of rat PKC at 10 uM
[18] = target: Thromboxane A2 receptor (Homo sapiens) (UniProt P21731); assay: Inhibition of human Thromboxane A2 receptor at 10 uM
[19] = target: Caspase-10 (Homo sapiens) (UniProt Q92851); assay: Inhibition of human recombinant caspase-10 expressed in Escherichia coli at 10 uM by fluorimetry
[20] = species on record: Rattus norvegicus; assay: Inhibition of rat mAChR at 10 uM
[21] = Cmax in dog at 5 mg/kg, po; assay type: ADME, organism-based, Canis lupus familiaris; set-up: dose 5 mg/kg, route oral; conditions: in vivo; method in brief: as §1
[22] = species on record: Rattus norvegicus; assay: Inhibition of rat GABA B receptor at 10 uM
[23] = species on record: Homo sapiens; assay: Inhibition of human chymotrypsin at 10 uM
[24] = target: 5-hydroxytryptamine receptor 2A (Rattus norvegicus) (UniProt P14842); assay: Inhibition of rat 5-HT2A receptor at 10 uM
[25] = target: Caspase-3 (Homo sapiens) (UniProt P42574); assay: Inhibition of human caspase-3 at 10 uM
[26] = target: Histamine H2 receptor (Homo sapiens) (UniProt P25021); assay: Inhibition of human H2 receptor at 10 uM
[27] = target: Cathepsin B (Homo sapiens, UniProt P07858); assay: Inhibition of human cathepsin B at 10 uM
[28] = target: D(1A) dopamine receptor (Homo sapiens) (UniProt P21728); assay: Inhibition of human dopamine receptor 1 at 10 uM
[29] = species on record: Rattus norvegicus; assay: Inhibition of rat calcium channel N-type at 10 uM
[30] = target: Calpain-1 catalytic subunit (Homo sapiens) (UniProt P07384); assay: Inhibition of human calpain-1 at 10 uM
[31] = target: Caspase-6 (Homo sapiens) (UniProt P55212); assay: Inhibition of human caspase-6 at 10 uM
[32] = species on record: Rattus norvegicus; assay: Inhibition of rat opiate receptor at 10 uM
[33] = target: Neutrophil collagenase (Homo sapiens) (UniProt P22894); assay: Inhibition of human MMP-8 at 10 uM
[34] = target: Prothrombin (Homo sapiens) (UniProt P00734); assay: Inhibition of human thrombin at 10 uM
[35] = AUC (0 to infinity) in monkey at 5 mg/kg, po; assay type: ADME, organism-based, Macaca mulatta; set-up: time infinity, dose 5 mg/kg, route oral; conditions: rhesus monkey, plasma; method in brief: as §1
[36] = target: Inositol 1,4,5-trisphosphate-gated calcium channel ITPR1 (Rattus norvegicus) (UniProt P29994); assay: Inhibition of rat IP3 receptor at 10 uM
[37] = target: Angiotensin-converting enzyme (Homo sapiens) (UniProt P12821); assay: Inhibition of human ACE at 10 uM
[38] = target: Coagulation factor VII (Homo sapiens) (UniProt P08709); assay: Inhibition of human factor 7a at 10 uM
[39] = Cmax in monkey at 5 mg/kg, po; assay type: ADME, organism-based, Macaca mulatta; set-up: dose 5 mg/kg, route oral; conditions: rhesus monkey, in vivo; method in brief: as §1
[40] = Tmax in dog at 5 mg/kg, po; assay type: ADME, organism-based, Canis lupus familiaris; set-up: dose 5 mg/kg, route oral; conditions: in vivo
Method in brief: (§2)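 Fasted male beagle dogs (9.8-13.8 kg) given a single oral dose in 0.5% Methocel/0.3% Tween 80. Plasma taken by solid-phase extraction and measured by LC-MS/MS at m/z 869.3 (LOQ 50 nM). Noncompartmental analysis. Mean ± SE for three males.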

[41] = target: Sodium-dependent noradrenaline transporter (Homo sapiens) (UniProt P23975); assay: Inhibition of human norepinephrine transporter at 10 uM
[42] = test system: Hepatitis C virus; assay: Antiviral activity against HCV 2a clone JFH1 infected in Huh7 cells assessed as inhibition of viral replication after 72 hrs by RT-PCR; assay type: functional, organism-based, Hepacivirus hominis; conditions: genotype 2a clone JFH1, Huh-7, 72 h
Method in brief: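 Genotype 2a replicon (Huh-7 cells carrying an unadapted JFH-1 NS3-NS5B subgenomic replicon) was kept with 0.25 mg/ml G418 and plated at 10,000 cells/well without G418. Next day, serial dilutions in DMEM/10% FBS/0.5% DMSO were added for 72 h. Replicon RNA was measured by TaqMan RT-PCR and normalized to total RNA. Mean ± SD, ≥3 experiments.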

[43] = target: Histamine H1 receptor (Homo sapiens) (UniProt P35367); assay: Inhibition of human H1 receptor at 10 uM
[44] = target: Beta-secretase 1 (Homo sapiens) (UniProt P56817); assay: Inhibition of human recombinant BACE-1 at 10 uM
[45] = Mean retention time in dog at 5 mg/kg, po; assay type: ADME, organism-based, Canis lupus familiaris; set-up: dose 5 mg/kg, route oral; conditions: in vivo; method in brief: as §2

Sequence of Histamine H1 receptor (Homo sapiens) (P35367 whole entry): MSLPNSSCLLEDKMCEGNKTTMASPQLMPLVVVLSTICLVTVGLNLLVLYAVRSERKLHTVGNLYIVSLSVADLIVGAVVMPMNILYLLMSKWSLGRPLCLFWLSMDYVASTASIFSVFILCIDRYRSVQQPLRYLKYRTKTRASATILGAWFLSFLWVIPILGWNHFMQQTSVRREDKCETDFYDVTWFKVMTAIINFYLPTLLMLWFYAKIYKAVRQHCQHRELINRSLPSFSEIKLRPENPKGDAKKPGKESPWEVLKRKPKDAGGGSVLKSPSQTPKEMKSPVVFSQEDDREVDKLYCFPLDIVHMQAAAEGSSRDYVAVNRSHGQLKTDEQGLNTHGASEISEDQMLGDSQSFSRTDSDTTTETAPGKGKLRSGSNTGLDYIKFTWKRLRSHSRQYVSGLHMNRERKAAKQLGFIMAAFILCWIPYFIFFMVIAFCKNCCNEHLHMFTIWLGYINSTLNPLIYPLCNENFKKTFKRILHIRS
Sequence of Caspase-5 (Homo sapiens) (P51878 137-327 limits assumed): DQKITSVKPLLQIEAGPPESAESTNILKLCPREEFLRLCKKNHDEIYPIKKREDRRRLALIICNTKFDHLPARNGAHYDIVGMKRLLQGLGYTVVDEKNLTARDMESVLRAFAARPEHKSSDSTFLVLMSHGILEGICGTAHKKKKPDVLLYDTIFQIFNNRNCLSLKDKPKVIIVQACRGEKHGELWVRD
Sequence of Caspase-5 (Homo sapiens) (P51878 347-434 limits assumed): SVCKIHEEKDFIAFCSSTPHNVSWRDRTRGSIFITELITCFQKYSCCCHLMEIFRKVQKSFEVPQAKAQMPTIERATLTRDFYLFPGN
Sequence of Angiotensin-converting enzyme (Homo sapiens) (P12821 whole entry): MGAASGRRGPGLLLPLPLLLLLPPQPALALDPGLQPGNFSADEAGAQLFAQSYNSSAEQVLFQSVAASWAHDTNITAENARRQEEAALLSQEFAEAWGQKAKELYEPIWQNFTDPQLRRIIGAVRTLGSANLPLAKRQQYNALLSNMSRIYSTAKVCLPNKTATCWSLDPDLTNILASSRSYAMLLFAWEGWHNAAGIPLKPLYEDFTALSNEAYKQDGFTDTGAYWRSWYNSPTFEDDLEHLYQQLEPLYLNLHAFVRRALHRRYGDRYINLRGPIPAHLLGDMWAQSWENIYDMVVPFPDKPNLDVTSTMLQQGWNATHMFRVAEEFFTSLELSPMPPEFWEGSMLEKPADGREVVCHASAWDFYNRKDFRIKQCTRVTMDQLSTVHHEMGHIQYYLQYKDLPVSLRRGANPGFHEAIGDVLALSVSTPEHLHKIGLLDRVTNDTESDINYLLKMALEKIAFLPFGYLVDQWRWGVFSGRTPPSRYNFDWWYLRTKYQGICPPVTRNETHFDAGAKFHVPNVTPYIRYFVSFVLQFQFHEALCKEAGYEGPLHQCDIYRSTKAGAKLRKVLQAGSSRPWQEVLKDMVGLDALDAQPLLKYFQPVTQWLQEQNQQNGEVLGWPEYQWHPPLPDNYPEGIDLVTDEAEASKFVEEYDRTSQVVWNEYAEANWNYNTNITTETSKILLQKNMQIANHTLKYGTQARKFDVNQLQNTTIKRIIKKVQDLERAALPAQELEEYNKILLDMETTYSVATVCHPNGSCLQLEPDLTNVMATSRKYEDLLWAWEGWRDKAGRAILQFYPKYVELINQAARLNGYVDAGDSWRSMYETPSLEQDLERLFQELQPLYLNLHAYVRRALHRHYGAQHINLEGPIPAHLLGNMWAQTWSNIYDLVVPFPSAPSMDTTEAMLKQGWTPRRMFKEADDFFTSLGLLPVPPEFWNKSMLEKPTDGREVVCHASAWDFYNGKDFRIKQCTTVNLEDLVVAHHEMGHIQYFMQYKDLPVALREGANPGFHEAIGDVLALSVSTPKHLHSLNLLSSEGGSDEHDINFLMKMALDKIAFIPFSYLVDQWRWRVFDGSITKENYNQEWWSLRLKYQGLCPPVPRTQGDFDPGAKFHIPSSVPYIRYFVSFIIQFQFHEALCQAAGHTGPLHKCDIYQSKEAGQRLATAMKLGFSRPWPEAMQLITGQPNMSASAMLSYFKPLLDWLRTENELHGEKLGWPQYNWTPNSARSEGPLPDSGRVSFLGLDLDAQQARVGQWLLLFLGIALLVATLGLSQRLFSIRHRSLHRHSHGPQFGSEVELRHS
Sequence of 5-hydroxytryptamine receptor 2A (Rattus norvegicus) (P14842 whole entry): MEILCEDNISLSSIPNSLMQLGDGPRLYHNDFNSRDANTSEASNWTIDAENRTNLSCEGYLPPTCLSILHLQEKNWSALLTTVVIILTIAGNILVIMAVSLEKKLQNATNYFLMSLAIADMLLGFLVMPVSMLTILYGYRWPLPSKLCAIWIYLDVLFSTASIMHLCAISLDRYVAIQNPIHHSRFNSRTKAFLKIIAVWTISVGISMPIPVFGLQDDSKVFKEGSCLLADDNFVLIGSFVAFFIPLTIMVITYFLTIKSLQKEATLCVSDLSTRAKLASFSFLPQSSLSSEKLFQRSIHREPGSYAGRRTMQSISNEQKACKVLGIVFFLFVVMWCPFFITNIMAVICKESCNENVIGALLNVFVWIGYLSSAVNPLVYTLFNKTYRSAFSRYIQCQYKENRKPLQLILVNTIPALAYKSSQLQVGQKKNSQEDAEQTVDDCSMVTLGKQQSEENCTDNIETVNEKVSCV
Sequence of Neprilysin (Rattus norvegicus) (P07861 whole entry): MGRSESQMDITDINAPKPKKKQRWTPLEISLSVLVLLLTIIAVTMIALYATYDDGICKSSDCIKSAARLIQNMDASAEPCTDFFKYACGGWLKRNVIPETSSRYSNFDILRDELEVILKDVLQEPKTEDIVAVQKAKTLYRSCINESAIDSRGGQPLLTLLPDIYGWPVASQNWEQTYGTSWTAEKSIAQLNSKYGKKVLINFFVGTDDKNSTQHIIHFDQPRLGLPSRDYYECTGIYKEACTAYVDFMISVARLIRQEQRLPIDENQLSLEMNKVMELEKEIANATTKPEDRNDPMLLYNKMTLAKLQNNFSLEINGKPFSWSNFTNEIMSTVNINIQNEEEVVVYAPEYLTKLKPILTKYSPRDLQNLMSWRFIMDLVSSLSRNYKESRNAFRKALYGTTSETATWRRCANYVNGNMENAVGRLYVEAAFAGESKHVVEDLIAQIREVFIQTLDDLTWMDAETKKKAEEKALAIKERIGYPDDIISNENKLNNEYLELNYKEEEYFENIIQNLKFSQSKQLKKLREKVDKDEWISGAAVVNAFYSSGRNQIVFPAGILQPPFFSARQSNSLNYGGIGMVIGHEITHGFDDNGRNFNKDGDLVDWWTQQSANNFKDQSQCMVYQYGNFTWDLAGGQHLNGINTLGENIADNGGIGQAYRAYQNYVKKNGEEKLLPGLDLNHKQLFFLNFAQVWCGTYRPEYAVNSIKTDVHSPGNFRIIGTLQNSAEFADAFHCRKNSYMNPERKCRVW
Sequence of Caspase-6 (Homo sapiens) (P55212 24-179 limits assumed): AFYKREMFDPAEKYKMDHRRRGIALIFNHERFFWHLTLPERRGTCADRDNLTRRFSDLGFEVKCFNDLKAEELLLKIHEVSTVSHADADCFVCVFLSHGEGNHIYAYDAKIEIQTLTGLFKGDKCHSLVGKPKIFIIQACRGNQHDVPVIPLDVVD
Sequence of Caspase-6 (Homo sapiens) (P55212 194-293 limits assumed): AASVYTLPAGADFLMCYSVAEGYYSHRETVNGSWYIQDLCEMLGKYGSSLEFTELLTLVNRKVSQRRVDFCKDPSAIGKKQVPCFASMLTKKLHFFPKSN
Sequence of Sodium-dependent noradrenaline transporter (Homo sapiens) (P23975 whole entry): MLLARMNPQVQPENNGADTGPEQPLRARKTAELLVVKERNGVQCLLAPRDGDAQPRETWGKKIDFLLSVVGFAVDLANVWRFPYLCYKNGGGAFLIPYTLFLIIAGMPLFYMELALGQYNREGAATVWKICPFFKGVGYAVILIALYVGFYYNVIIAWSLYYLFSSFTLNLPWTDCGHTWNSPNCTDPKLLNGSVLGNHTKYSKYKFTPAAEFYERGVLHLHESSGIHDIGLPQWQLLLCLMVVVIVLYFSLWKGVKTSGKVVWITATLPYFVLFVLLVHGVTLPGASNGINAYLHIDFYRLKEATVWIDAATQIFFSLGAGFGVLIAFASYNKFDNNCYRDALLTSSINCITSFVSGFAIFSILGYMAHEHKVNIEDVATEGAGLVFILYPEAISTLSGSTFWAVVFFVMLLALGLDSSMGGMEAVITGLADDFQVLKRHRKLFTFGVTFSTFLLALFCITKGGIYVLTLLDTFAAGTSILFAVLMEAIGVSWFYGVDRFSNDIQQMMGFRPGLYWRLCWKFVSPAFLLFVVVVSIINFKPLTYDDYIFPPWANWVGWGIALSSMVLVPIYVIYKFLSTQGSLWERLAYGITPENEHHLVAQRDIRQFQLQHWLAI
Sequence of D(1A) dopamine receptor (Homo sapiens) (P21728 whole entry): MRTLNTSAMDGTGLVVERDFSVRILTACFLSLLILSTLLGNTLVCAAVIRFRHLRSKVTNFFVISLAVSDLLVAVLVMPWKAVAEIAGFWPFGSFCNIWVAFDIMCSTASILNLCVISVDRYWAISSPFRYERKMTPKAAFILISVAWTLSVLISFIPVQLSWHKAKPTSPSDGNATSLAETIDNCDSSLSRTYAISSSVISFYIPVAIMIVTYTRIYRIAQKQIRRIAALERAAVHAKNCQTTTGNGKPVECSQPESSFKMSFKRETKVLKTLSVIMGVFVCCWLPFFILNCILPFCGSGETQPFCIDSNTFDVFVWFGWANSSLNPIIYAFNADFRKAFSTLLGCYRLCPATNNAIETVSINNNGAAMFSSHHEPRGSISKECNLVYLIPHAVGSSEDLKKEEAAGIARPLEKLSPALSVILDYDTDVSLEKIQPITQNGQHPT
Sequence of Thromboxane A2 receptor (Homo sapiens) (P21731 whole entry): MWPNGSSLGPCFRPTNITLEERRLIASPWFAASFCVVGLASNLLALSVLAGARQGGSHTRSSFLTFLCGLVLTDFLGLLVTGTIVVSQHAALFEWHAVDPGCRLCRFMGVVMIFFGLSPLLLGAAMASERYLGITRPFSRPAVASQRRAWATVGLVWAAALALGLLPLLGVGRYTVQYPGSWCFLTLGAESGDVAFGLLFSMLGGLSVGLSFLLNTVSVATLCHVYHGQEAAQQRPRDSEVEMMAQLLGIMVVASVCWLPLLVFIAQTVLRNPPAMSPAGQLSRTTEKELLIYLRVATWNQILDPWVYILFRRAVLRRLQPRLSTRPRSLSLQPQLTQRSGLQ

C=C[C@@H]1C[C@]1(NC(=O)[C@@H]1C[C@@H](Oc2cc(-c3csc(NC(=O)C(C)C)n3)nc3c(Br)c(OC)ccc23)CN1C(=O)[C@@H](NC(=O)OC1CCCC1)C(C)(C)C)C(=O)O
inhibition [1]: 33%
AUC(0-inf) [2]: 1.63 µM·h
inhibition [3]: 6%
inhibition [4]: 18%
inhibition [5]: 22%
AUC(0-inf) [6]: 14 µM·h
inhibition [7]: 18%
MRT [8]: 3.18 h
inhibition [9]: 24%
inhibition [10]: 10%
inhibition [11]: 11%
inhibition [12]: 18%
inhibition [13]: 11%
inhibition [14]: 0%
inhibition [15]: 0%
inhibition [16]: 11%
inhibition [17]: 15%
inhibition [18]: 47%
inhibition [19]: 12%
inhibition [20]: 5%
Cmax [21]: 3800 nM
inhibition [22]: 9%
inhibition [23]: 0%
inhibition [24]: 7%
inhibition [25]: 5%
inhibition [26]: 21%
inhibition [27]: 22%
inhibition [28]: 14%
inhibition [29]: 9%
inhibition [30]: 18%
inhibition [31]: 28%
inhibition [32]: 26%
inhibition [33]: 6%
inhibition [34]: 9%
AUC(0-inf) [35]: 8.3 µM·h
inhibition [36]: 0%
inhibition [37]: 5%
inhibition [38]: 6%
Cmax [39]: 2000 nM
Tmax [40]: 0.83 h
inhibition [41]: 20%
pEC50 [42]: 7.30
inhibition [43]: 3%
inhibition [44]: 74%
MRT [45]: 3.7 h
